Data set [1] can be described thus: Oral bioavailability in Sprague-Dawley rat at 3 mg/kg administered as cassette dosing. In kind it is ADME, organism-based. Conditions: in vivo. An outline of the steps:
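Rats were dosed i.v. at 1 mg/kg in NMP/PEG200 (3:7) and p.o. at 3 mg/kg in CMC/water/Tween (0.5:99:0.5). PK parameters were derived from blood concentration–time curves for both routes.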

For data set [2], the species on record is Rattus norvegicus. Briefly: Drug metabolism in rat. In kind it is ADME, organism-based. The conditions noted are these: in vivo.
Data set [3] concerns Rattus norvegicus. Description: In vivo inhibition of Syk in Lewis rat assessed as reduction in FcgR-induced SLP76 phosphorylation in peripheral blood monocytes at 3 to 30 mg/kg, po measured after 2 to 24 hrs. It is filed as functional, organism-based. Also noted: route oral.
Data set [4] can be described thus: Drug uptake in blood of Lewis rat collagen-induced arthritis model at 10 mg/kg, po qd administered on day 15 post immunization measured at 4 hrs on day 18. It is filed as ADME, organism-based. The arrangement: dose 10 mg/kg, route oral. The conditions noted are these: read-out: Drug uptake. An outline of the steps: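 Collagen-arthritic Lewis rats given 3, 10 or 30 mg/kg p.o. once daily from day 15; blood levels measured on day 18 (third day of treatment) at 4, 8 and 24 h after dosing.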

A short description of data set [5]: Cytotoxicity against C57BL/6 mouse bone marrow cells assessed as growth inhibition preincubated for 4 days followed by [3H]-thymidine addition measured after 5 hrs by betaplate counting analysis. The conditions noted are these: Mus musculus, C57BL/6, Bone marrow cell. It is filed as cell-based, Bone marrow cell.
Data set [6] concerns the target Serine/threonine-protein kinase PAK 6 (Homo sapiens, UniProt Q9NQU5). Description: Competitive binding affinity to human PAK6.
The test system of data set [7] is Rattus norvegicus. Description: Increase in body weight gain in Lewis rat collagen-induced arthritis model at 3 to 30 mg/kg, po qd administered on day 15 post immunization measured up to day 28. In kind it is functional, organism-based. In outline:
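Lewis rats with collagen-induced arthritis, randomized once joints swelled and given 3, 10 or 30 mg/kg p.o. once daily from day 15 to 28; animals weighed regularly throughout, compared against vehicle-treated rats.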

A short description of data set [8]: Drug metabolism in liver microsomes (unknown origin). In kind it is ADME.
Another data set addresses hERG (KCNH2) (Homo sapiens, UniProt Q12809). Briefly: Inhibition of human ERG at 10 uM by manual patch clamp assay relative to control.
Data set [9] concerns the target T1, Mitogen-activated protein kinase kinase kinase 2 (Homo sapiens, UniProt Q9Y2U5).
T1 sequence (Q9Y2U5 whole entry): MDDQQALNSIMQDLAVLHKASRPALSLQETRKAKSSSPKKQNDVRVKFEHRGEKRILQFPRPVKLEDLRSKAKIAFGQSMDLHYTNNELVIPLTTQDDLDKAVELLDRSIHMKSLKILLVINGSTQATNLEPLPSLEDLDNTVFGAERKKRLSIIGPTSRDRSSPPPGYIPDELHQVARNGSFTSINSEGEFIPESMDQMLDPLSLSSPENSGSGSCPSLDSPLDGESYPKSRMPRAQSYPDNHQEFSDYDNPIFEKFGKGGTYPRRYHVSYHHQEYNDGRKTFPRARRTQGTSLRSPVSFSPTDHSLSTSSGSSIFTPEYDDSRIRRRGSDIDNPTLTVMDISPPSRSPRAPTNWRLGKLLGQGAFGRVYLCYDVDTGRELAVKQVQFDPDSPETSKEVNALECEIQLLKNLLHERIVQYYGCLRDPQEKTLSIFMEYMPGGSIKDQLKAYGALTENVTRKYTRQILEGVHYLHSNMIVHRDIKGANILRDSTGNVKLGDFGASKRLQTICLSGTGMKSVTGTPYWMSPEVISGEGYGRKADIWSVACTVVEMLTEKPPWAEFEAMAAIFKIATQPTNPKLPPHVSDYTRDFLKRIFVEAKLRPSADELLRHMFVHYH
Description: Competitive binding affinity to human MAP3K2.

The species entered for another data set is Canis familiaris. Briefly: Hepatotoxicity in dog assessed as portal inflammation measured for 4 weeks by GLP study. It is filed as toxicity, organism-based, Canis lupus familiaris. Conditions: in vivo, 672 h.
A short description of data set [10]: Volume of distribution at steady state in Beagle dog at 0.1 mg/kg, iv and 0.3 mg/kg, po. It is filed as ADME, organism-based, Canis lupus familiaris. Conditions: in vivo, read-out: Vdss. In outline:
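Beagle dogs dosed one-in-one. The i.v. dose was 0.1 mg/kg in NMP/PEG200 (3:7), and the p.o. dose was 0.3 mg/kg in MC/water (0.5:99.5). Blood levels were followed after each route.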

This is an account of results in ChEMBL document CHEMBL3414433, “Discovery and profiling of a selective and efficacious Syk inhibitor” (J Med Chem, 2015).

Molecules are shown by their SMILES. Active and inactive are the calls of the source. The rule behind the calls is not given here.

Sequence of hERG (KCNH2) (Q12809 whole entry): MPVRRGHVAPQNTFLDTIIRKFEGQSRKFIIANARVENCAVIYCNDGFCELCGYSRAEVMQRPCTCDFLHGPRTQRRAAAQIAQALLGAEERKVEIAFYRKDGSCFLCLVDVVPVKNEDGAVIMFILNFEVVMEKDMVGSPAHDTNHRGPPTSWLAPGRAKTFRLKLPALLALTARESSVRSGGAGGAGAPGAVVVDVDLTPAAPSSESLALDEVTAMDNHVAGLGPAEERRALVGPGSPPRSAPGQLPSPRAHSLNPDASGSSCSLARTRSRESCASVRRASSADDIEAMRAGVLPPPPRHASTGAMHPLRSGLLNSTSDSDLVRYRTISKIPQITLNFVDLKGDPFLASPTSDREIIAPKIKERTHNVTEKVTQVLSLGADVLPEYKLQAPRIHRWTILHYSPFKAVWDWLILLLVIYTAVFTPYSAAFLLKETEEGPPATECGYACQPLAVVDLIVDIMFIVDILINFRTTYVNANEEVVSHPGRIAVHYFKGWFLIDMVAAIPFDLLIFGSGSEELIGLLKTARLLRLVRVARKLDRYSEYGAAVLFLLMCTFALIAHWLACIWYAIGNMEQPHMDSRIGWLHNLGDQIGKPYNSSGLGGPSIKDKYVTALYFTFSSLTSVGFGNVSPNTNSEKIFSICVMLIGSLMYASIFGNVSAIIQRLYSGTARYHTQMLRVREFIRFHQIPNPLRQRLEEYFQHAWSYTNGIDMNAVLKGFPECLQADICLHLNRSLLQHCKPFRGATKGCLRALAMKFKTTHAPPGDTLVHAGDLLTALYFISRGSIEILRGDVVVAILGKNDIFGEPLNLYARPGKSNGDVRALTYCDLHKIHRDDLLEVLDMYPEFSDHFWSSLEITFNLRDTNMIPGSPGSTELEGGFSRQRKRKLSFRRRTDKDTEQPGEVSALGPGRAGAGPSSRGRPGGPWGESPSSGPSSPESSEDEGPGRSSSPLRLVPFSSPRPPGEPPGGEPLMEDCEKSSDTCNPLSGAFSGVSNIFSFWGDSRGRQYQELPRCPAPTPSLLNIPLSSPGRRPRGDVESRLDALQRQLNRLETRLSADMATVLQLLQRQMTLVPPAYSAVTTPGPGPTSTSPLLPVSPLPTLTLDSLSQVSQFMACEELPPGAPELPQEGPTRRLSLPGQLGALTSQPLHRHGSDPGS
Sequence of Serine/threonine-protein kinase PAK 6 (Q9NQU5 whole entry): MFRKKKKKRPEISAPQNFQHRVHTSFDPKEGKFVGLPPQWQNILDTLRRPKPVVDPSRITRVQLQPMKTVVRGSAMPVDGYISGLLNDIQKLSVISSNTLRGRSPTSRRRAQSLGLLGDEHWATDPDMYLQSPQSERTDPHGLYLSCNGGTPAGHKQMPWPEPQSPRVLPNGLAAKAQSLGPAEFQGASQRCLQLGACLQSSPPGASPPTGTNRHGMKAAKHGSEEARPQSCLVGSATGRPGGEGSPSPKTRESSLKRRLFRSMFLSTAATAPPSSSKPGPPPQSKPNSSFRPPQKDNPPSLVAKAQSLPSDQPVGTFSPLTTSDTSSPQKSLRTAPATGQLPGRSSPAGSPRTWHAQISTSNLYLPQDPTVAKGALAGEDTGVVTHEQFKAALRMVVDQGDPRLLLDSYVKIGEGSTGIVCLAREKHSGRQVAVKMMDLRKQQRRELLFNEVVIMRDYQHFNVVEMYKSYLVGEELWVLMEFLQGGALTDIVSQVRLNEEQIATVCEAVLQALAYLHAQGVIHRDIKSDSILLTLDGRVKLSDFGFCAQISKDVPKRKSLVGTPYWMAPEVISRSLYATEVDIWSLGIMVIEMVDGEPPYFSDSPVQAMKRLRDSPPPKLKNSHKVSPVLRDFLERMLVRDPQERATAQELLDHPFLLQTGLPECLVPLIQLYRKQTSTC

`NC(=O)c1nnc(N[C@@H]2CCCC[C@@H]2N)nc1Nc1cccc2cc[nH]c12`: the bioavailability in [1] turned out to be 60%. Further, the Drug metabolism result (in the data set filed under Rattus norvegicus [2]; in data set [8]) was “metabolite_notdetected” each time. Moreover, the 50% inhibitory concentration (IC50) with Rattus norvegicus [3] came out at 189 nM; in data set [5] it was 9020 nM. The concentration at 4 h in [4] came out at 866 nM. Moreover, the Kd in data set [6] is 110 nM; in data set [9], 140 nM. Besides, the outcome in the data set with Rattus norvegicus [7] was Active. Moreover, the inhibition at 10 µM against hERG (KCNH2) amounted to 0%. The Activity result in the data set listed under Canis familiaris is listed as “Toxic”. Also, in data set [10], the Vd turned out to be 6.8 L/kg.
